High-throughput results deposited in PubChem BioAssay by several laboratories.
ALR inh = inhibitors of human sulfhydryl oxidase ALR. purified ALR, DTT oxidation, H2O2 HRP-luminol luminescence. P55789. actives 3.8% (n = 290,000). AID 485317. inhibition, % (concentration not given with the values);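 active means mean replicate inhibition above about 79%, with every replicate also reaching it, limit read from the data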
PfM18AAP inh = blocks P. falciparum M18 aspartyl aminopeptidase | recombinant PfM18AAP, H-Glu-NHMec fluorogenic cleavage | inhibition, % at 7.35 µM | actives 1.2% (n = 290,000) | AID 1822;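 active means inhibition above the campaign mean inhibition over all tested compounds plus 3 SD, cut at about 28% in these data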;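 further: 0% = plate median of test compound wells and 100% = 2 mM ZnCl2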
UCH37 DUB inh = inhibitors of human deubiquitinating enzyme UCH37 | Q9Y5K5 | purified proteasome/UCH37, Ub-AMC cleavage fluorescence | inhibition, % (concentration not given with the values) | actives 0.33% (n = 330,000);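 active means mean inhibition over replicate wells above about 20%, limit read from the data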;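 further: 0% = compound-free wells with enzyme and 100% = wells lacking proteasome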
Target sequence (Q9Y5K5 whole entry, looked up): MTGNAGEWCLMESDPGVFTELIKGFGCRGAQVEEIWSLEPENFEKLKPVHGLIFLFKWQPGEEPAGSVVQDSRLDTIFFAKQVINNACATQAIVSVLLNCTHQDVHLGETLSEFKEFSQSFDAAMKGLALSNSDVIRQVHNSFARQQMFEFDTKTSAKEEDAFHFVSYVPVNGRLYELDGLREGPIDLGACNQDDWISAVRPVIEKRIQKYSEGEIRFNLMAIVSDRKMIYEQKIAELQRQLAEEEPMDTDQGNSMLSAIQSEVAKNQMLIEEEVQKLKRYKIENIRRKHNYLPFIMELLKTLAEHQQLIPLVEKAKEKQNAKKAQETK
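Reagent: Ub-AMC substrate; assay system: Proteasome-associated human UCH37 deubiquitinase; controls: no-proteasome and no-compound wells; read-out: % inhibition of Ub-AMC cleavage fluorescence; timing: 30 min preincubation with enzyme, 25 min cleavage at room temperature; signal: AMC fluorescence from Ub-AMC cleavage, excitation 355 nm, emission 460 nm; buffer or medium: Tris-HCl pH 7.4 plus ovalbumin, ATP-MgCl2, DTT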
FAS TE block = blocks the thioesterase domain of human fatty acid synthase. P49327. recombinant FAS-TE, OMFH fluorogenic substrate, fluorescence endpoint. inhibition, % at 15 µM. actives 0.67% (n = 360,000);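 active means compounds whose normalised, plate-corrected inhibition of enzyme fluorescence in the single-dose primary screen is 50% or more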;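 further: 0% = DMSO with enzyme and 100% = substrate without enzyme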
HDAC3 inh = blocks human histone deacetylase 3 | O15379 | recombinant HDAC3, fluorogenic peptide/trypsin coupled, fluorescence | AID 2718 | inhibition, % at 8.3 µM | actives 0.15% (n = 320,000); in the data active means inhibition above about 26%, passing the limit was not always enough
Rtt109 Vps75 = blocks Candida albicans Rtt109/Vps75 acetyltransferase activity; actives 0.16% (n = 330,000); inhibition, % at 34.9 µM; purified Rtt109/Vps75, ThioGlo CoA-SH fluorescence, 4 h;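 active means inhibition of at least 50% in every replicate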
Target sequence (Q5AAJ8 whole entry, looked up): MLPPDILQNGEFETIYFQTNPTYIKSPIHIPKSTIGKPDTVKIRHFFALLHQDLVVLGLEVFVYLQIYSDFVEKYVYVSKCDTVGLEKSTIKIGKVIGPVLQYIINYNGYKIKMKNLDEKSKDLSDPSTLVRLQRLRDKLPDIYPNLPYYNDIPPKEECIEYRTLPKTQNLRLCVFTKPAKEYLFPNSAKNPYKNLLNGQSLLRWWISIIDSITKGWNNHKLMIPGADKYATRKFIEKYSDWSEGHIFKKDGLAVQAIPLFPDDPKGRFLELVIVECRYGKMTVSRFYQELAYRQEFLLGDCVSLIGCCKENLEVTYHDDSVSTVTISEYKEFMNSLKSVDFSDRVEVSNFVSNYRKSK
The depositor's hits bear a star; ? = inconclusive; · = no result given. Hits are enriched below; roughly 4.6% of the tested compounds scored in any of these assays.

SMILES | ALR inh | PfM18AAP inh | UCH37 DUB inh | FAS TE block | HDAC3 inh | Rtt109 Vps75
CC(=NNS(=O)(=O)c1ccc(C)cc1)c1ccc(Br)s1 | · | · | 3.3 | · | · | ·
CCOc1ccc(N/C(SCc2cccc([N+](=O)[O-])c2)=C(/C#N)C(N)=O)cc1 | 98.9* | 5.3 | 13.4 | 40.8 | 6.9 | -3.7
COc1ccccc1NC(=O)CSc1nncn1-c1ccccc1 | 98.1* | -7.7 | 4.3 | -1.2 | 0.3 | 4.8
O=C(N/N=C\c1ccc(-c2ccccc2[N+](=O)[O-])o1)C1COc2ccccc2O1 (centres undefined) | 75.4* | 9.0 | · | 0.4 | 8.1 | 1.3
O=S(=O)(NN=Cc1cccc(OC2CSC2)c1)c1ccccc1 | · | · | 3.3 | · | · | ·
CC(=NNC(=O)C(C)n1nc(C)c([N+](=O)[O-])c1C)c1ccccc1O (centres undefined) | · | · | -0.3 | · | · | ·
Cn1cc(Cl)c(C(=O)Nc2nc3ccc([N+](=O)[O-])cc3s2)n1 | -3.8 | 30.3* | · | 6.2 | 0.7 | ·
CCN(CC)CCCNC(=O)c1cc(-c2ccccc2)c(N2CCCCC2)s1 | 98.7* | 5.4 | -1.8 | 2.9 | -4.2 | -4.3
Cc1cc(SCC(=O)NN=Cc2ccc(O)cc2O)c(C)cc1Br | · | · | 3.4 | · | · | ·
O=C(/C=C/c1ccc[nH]1)c1ccccc1 | 97.5* | -5.3 | 4.5 | -4.9 | 2.7 | 6.2
COc1ccc(N2C(=O)CSC2c2ccccc2)cc1 (centres undefined) | 97.3* | -1.8 | 2.7 | -7.0 | 9.2 | -3.2
CN(CC(=O)Nc1ccc(N2CCOCC2)cc1)C(=O)COc1ccccc1F | 77.8* | 1.8 | -0.7 | -3.6 | 0.6 | 5.0
O=C(Nc1ccccc1C(=O)O)c1cccc(NS(=O)(=O)c2ccc(Br)cc2)c1 | 13.3 | -0.4 | 0.4 | 6.6 | -1.3 | 8.4
Cc1cc(/C=N/NC(=O)c2cc3ccccc3o2)c(C)n1C | 34.9 | 30.0* | · | -8.0 | 0.4 | 0.9
COc1ccc(Sc2ccccc2CN(C)C)cc1OC | 8.0 | -12.1 | 0.7 | -7.5 | -0.7 | -2.6
CNc1sc(C(=O)c2ccc(F)cc2)c(N)c1-c1nc2ccccc2s1 | 90.7* | 2.4 | 4.0 | 18.0 | -1.2 | -1.0
Cc1ccccc1NNC(=O)C(=O)NNc1ccccc1C | 98.4* | 20.4 | 5.5 | -3.8 | 1.2 | -17.2
COc1ccc(CCSc2nnc(C3CCCCC3)n2N)cc1 | 96.3* | -1.9 | 0.0 | -3.6 | 5.0 | 6.3
O=[N+]([O-])c1cccc(-c2noc3c2-c2nc(Cc4cccc5ccccc45)sc2CC3)c1 | -1.6 | · | 0.3 | 12.8 | -0.3 | 3.4
COc1ccccc1NS(=O)(=O)c1cccc(C(=O)NN=C(C)c2ccncc2)c1 | · | · | 3.9 | · | · | ·
Cc1cc(S(=O)(=O)Nc2ccc(N(C)C)cc2)c(C)s1 | 99.5* | -18.9 | 2.7 | 2.0 | 1.0 | -0.4
Cc1ccc(SCc2c(C#N)c3ccccc3n2C)cc1 | 99.4* | -9.7 | 0.9 | 28.1 | 3.2 | 5.2
COc1ccccc1NC(=O)CCC(=O)NN=C(C)c1ccc(C)cc1 | · | · | -0.6 | · | · | ·
O=c1oc2ccccc2cc1-c1csc(NN=C2CCCC2)n1 | 97.9* | 0.7 | -22.8 | 6.0 | 7.0 | -6.6
O=[N+]([O-])c1cc(Cl)cc(C=NNC(=S)Nc2cc(S(=O)(=O)N3CCOCC3)ccc2Cl)c1O | · | · | 23.2* | · | · | ·
SMILES | ALR inh | PfM18AAP inh | UCH37 DUB inh | FAS TE block | HDAC3 inh | Rtt109 Vps75
COc1ccc(CC(=O)Nc2cccc(C(C)=NNC(=O)C3(C)CC3(Br)Br)c2)cc1 (centres undefined) | · | · | 0.1 | · | · | ·
COc1cc([N+](=O)[O-])cc(C=NN(CCC#N)C(C)=O)c1O | · | · | 13.4 | · | · | ·
Cc1ccc(S(=O)(=O)n2nc(OC(=O)c3cccs3)cc2N)cc1 | · | -30.2 | 2.1 | 13.8 | 9.0 | -5.2
COC(=O)c1ccc(C)cc1 | · | · | -1.5 | -4.0 | · | -0.5
COc1cccc(/C=N/n2c(-c3cc(C)[nH]n3)n[nH]c2=S)c1OC | 96.5* | 16.5 | · | -6.5 | 15.3 | 0.7
O=C(CN1C(=O)S/C(=C/C=C/c2ccccc2)C1=O)Nc1ccc(C(=O)O)cc1 | 6.3 | 21.4 | 14.0 | 29.0 | 3.7 | 1.5
CC(=NN1C(=O)c2ccccc2NC1c1ccccc1)c1ccccc1O (centres undefined) | · | · | 4.3 | · | · | ·
O=C(CSc1c2c(nc3cc(Cl)ccc13)CCCC2)NCCN1CCOCC1 | 0.9 | 6.9 | 11.3 | -8.4 | -3.2 | -28.0
O=C(NCC(c1ccco1)N1CCc2ccccc21)c1ccccc1F (centres undefined) | 98.5* | · | -0.3 | 3.9 | -11.0 | 11.9
CCN(CC)c1ccc(C2C(C(=O)OCCOC)=C(C)NC3=C2C(=O)CCC3)cc1 (centres undefined) | 98.7* | 11.7 | -54.7 | -4.5 | 2.0 | -1.9
O=S(=O)(O)c1cc(O)ccc1O | 16.0 | · | -1.6 | -0.2 | 0.7 | -3.3
Cc1ccc(NC(=O)C2=C(O)c3sccc3N(C)S2(=O)=O)cc1 | ? | -6.9 | 14.2 | -3.5 | -0.9 | 7.5
Cc1[nH]c2ccccc2c1-c1csc(NC(=O)CSCC(=O)O)n1 | 100.0* | -10.5 | 4.5 | -6.6 | -1.0 | 3.3
CC1CC(C)(C)NC(=S)N1CCCC(=O)N1CCN(c2ccc(F)cc2)CC1 (centres undefined) | 82.9* | 1.3 | 1.1 | -12.7 | ? | -1.1
Cc1ccc(O)c(Sc2cc(C)ccc2O)c1 | 98.7* | 3.2 | 1.5 | 45.4 | 3.9 | 22.8
CC(CCc1ccccc1)NC(=O)CN1CCOc2ccccc21 (centres undefined) | 98.5* | -1.4 | -0.7 | -3.3 | -8.0 | -3.4
Cn1cc(SCC(=O)Nc2nccs2)c2ccccc21 | 97.7* | 4.8 | 1.9 | -1.7 | 6.3 | -7.6
CN(C)c1ccc(/C=C(/NC(=O)c2ccccc2)C(=O)NCCCn2ccnc2)cc1 | 98.9* | 7.7 | 8.3 | -90.5 | 4.8 | -0.7
O=C(NN=Cc1ccc(-c2ccccc2[N+](=O)[O-])o1)[C@H]1C[C@@H]1c1ccccc1 | · | · | 4.9 | · | · | ·
O=C(NCC(=O)N1CCN(S(=O)(=O)c2ccc3c(c2)OCCO3)CC1)c1ccccc1F | -6.6 | · | 4.4 | -0.9 | -3.9 | 2.6
CN(N=Cc1ccc(O)cc1O)c1nc(-c2ccccc2)cc(-c2ccccc2)n1 | · | · | 4.3 | · | · | ·
O=C(NC1CC1)c1sc2cc([N+](=O)[O-])ccc2c1Cl | -17.2 | -5.0 | -5.1 | 15.2 | 2.5 | -2.7
O=C(CN1C(=O)/C(=C/c2ccco2)SC1=S)Nc1ccc(C(=O)O)c(O)c1 | 12.3 | 47.2* | 10.1 | 7.3 | -2.2 | 0.8
CC(=O)c1cccc(NC(=O)CSC(=O)c2ccccc2)c1 | 98.9* | 2.9 | -5.6 | -18.9 | 18.8 | 3.1
C/C(=N\NC(=O)CSCc1ccccc1Cl)c1cc(O)ccc1O | 98.3* | 16.1 | · | 14.7 | 1.5 | 6.7
O=C(N/N=C\c1ccc(Cl)cc1)c1sccc1-n1cccc1 | · | 10.6 | · | -0.4 | 0.8 | -1.6
Cc1n[nH]c(=S)n1N=Cc1ccc(Br)o1 | · | · | -2.1 | · | · | ·
CCN(C(=O)CN1CCCCCC1)c1c(N)n(Cc2ccccc2)c(=O)[nH]c1=O | -4.1 | · | · | 1.2 | 4.1 | 12.6
Brc1ccccc1-c1nnc(SCc2nc3ccccc3s2)o1 | 96.3* | -0.3 | -28.7 | 13.2 | 1.5 | -0.2
